ChEMBL document CHEMBL1151190, “Acetylated flavonoid glycosides potentiating NGF action from Scoparia dulcis” (2004)
Calls of active or inactive are those of the source. No cut-off for these calls is given here.

Assays:
PC-12 [1] = assay: Increase of nerve growth factor-stimulated neurite growth in rat PC12D cells at 10 to 100 umol after 48 hrs; assay type: functional, cell-based
Summary of the method: (§1)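 PC12D cells detached with 1 mmol EGTA in PBS for 30 min, seeded at 2 × 10^4 cells/well on poly-L-lysine. After 24 h, switched to medium with 1% fetal calf serum, 2% horse serum, NGF 2 ng/mL plus compound at 10, 30 or 100 µmol (DMSO stocks 50 mmol). Fixed after 48 h with 2% glutaraldehyde, 37 °C, 1 h.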

PC-12 [2] = assay: Induction of neurite growth in rat PC12D cells at 100 umol after 48 hrs; assay type: functional, cell-based
Summary of the method: (§2)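 No NGF was added. PC12D cells were detached with EGTA/PBS and plated on poly-L-lysine. After 24 h they went into medium with 1% fetal calf serum and 2% horse serum plus compound (DMSO stocks 50 mmol). Cells were fixed after 48 h in 2% glutaraldehyde. The percentage with processes ≥ cell-body diameter was scored by phase-contrast microscopy: 3 fields/well, 6 wells/sample.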

PC-12 [3] = assay: Induction of neurite growth in rat PC12D cells at 30 umol after 48 hrs; assay type: functional, cell-based; summary of the method: as §2
PC-12 [4] = assay: Induction of neurite growth in rat PC12D cells at 10 umol after 48 hrs; assay type: functional, cell-based; summary of the method: as §2
PC-12 [5] = assay: Increase of nerve growth factor-stimulated neurite growth in rat PC12D cells at 100 umol after 48 hrs; assay type: functional; summary of the method: as §1

C=CCc1ccc(O[C@@H]2O[C@H](CO)[C@@H](O)[C@H](O)[C@H]2O)c(OC)c1
Activity (PC-12 [1]): inactive

CC(=O)O[C@@H]1[C@@H](O)[C@H](C)O[C@@H](OC[C@H]2O[C@@H](Oc3cc(O)c4c(=O)cc(-c5ccc(O)cc5)oc4c3)[C@H](O)[C@@H](O)[C@@H]2O)[C@@H]1O
Activity (PC-12 [2]): inactive | Activity (PC-12 [3]): inactive | Activity (PC-12 [4]): inactive | Activity (PC-12 [5]): 16.1%

CC(=O)O[C@@H]1[C@@H](O)[C@H](C)O[C@@H](OC[C@H]2O[C@@H](Oc3cc(O)c4c(=O)cc(-c5ccc(O)cc5)oc4c3)[C@H](O)[C@@H](O)[C@@H]2O)[C@@H]1OC(C)=O
Activity (PC-12 [2]): inactive | Activity (PC-12 [3]): inactive | Activity (PC-12 [4]): inactive | Activity (PC-12 [5]): 14.9%

CC(=O)O[C@@H]1[C@@H](O)[C@H](C)O[C@@H](OC[C@H]2O[C@@H](Oc3cc4oc(-c5ccc(O)cc5)cc(=O)c4c(O)c3O)[C@H](O)[C@@H](O)[C@@H]2O)[C@@H]1OC(C)=O
Activity (PC-12 [1]): inactive
